Measured values gathered from unrelated publications.
Lines come from different studies, so protocols differ.
Target: Phosphatidylinositol 4-phosphate 3-kinase C2 domain-containing subunit alpha (PIK3C2A, Homo sapiens, UniProt O00443)
Action: inhibitor

| SMILES | assay | conditions | quantity | result |
| --- | --- | --- | --- | --- |
| Cc1cnc(NC2CCOCC2)nc1-n1cnc(C(=O)NC(CN)c2cc(F)cc(Cl)c2)c1 (stereo not drawn) | enzyme activity, radiometric | 1 µM | remaining activity | 100% |
| Cc1cc(NC(=O)c2cccc3cc(-c4cccc5[nH]nc(N)c45)ccc23)ccc1F | enzyme activity | 0.1 µM | activity vs control | 108% |
| C=CC(=O)Nc1cc(Nc2nccc(Nc3cc(Cl)c(F)cc3C(C)(C)O)n2)c(OC)cc1N1CC[C@@H](N(C)C)C1 | enzyme activity | 1 µM | inhibition | -2% |
| Cc1ccc(NC(=O)c2ccc(C)c(C(F)(F)F)c2)cc1C#Cc1nn(C2CCC(O)CC2)c2ncnc(N)c12 (stereo not drawn) | cell-free assay | 10 µM | remaining signal | 92% |
| COc1cc(Cl)c(C(=O)N[C@@H](CN[C@H]2CC[C@@H](N)CC2)Cc2ccc(C#N)cc2)cc1-c1ccc(CN[C@H](C)c2ccc(C)cc2)o1 | enzyme activity | 1 µM | remaining activity | 93% |
| O=C(CSc1nc2nccnc2c(=O)n1CCc1ccccc1)Nc1ccccc1 | enzyme activity | 10 µM | inhibition | 93% |
| Cc1ccc(C(=O)NCc2ccsc2)cc1C#Cc1cn(C(C)C)c2ncnc(N)c12 | enzyme activity | 1 µM | activity vs control | 98% |
| CN1CC(Oc2cnc(C#N)cc2-c2ccn3nc(NC(=O)C4CC4)cc3c2)C1 | enzyme activity | 1 µM | inhibition | -4% |
| CC(C)CCn1c(SCC(=O)Nc2ccccc2C(F)(F)F)nc2nccnc2c1=O | enzyme activity | 10 µM | inhibition | 84% |
